The source made the active and inactive calls. The rule behind the calls is not given here.
Columns and labels:
Saccharomyces cerevisiae [1] = assay: Fold resistance, ratio of IC50 for Saccharomyces cerevisiae BY740 expressing ribosomal protein cyh2 and harboring mutation in rpl28 to IC50 for Saccharomyces cerevisiae […]; type: functional
How it was run: (§1)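 Four isogenic S. cerevisiae strain pairs, each differing only by presence or absence of cyh2, exposed to varying compound concentrations; growth read by optical density; IC50 derived per strain, resistance as ratio between paired strains.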

Saccharomyces cerevisiae [2] = assay: Antimicrobial activity against Saccharomyces cerevisiae BY740 expressing ribosomal protein cyh2 and harboring mutation in rpl28; type: functional, organism-based; how it was run: as §1
[3] = molecular target: Elongation factor 2 (Homo sapiens) (UniProt P13639); assay: Inhibition of eEF2-mediated tRNA translocation assessed as inhibition of phenylalanyl puromycin formation
How it was run: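 Set up as eEF1A binding assay but with GTP; 5 min at 37°C, compound added to 200 μM final, 5 min at room temperature, then eEF2, puromycin and GTP added; 10 min at 37°C; ethyl acetate-extractable phenylalanyl-puromycin counted by scintillation.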

HeLa = assay: Antiproliferative activity against human HeLa cells assessed as incorporation of [3H]thymidine in nuclear DNA at 2.5 uM after 24 hrs by scintillation counting; type: functional, cell-based
How it was run: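 Each of three tumour cell lines incubated with compound at 2.5 μM for 24 h, then [³H]thymidine added to monitor DNA synthesis; initial proliferation screen.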

[4] = molecular target: Elongation factor 2 (Homo sapiens) (UniProt P13639); assay: Inhibition of eEF2-mediated tRNA translocation assessed as induction of dipeptide accumulation by TLC
[5] = Effect on polyribosome profiling assessed as accumulation of 80S ribosomes after 15 mins by scintillation spectroscopy; type: functional
How it was run: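 Capped [³²P]-labelled rabbit β-globin RNA incubated in rabbit reticulocyte lysate with compound for 15 min, then centrifuged through 10–35% sucrose gradient.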

[6] = molecular target: Elongation factor 2 (Homo sapiens) (UniProt P13639); assay: Inhibition of eEF2-mediated tRNA translocation assessed as decrease in tripeptide (Met-Phe-Phe) formation by TLC
Saccharomyces cerevisiae [7] = assay: Antimicrobial activity against Saccharomyces cerevisiae BY686 expressing ribosomal protein cyh2 and harboring mutation in rpl28; type: functional, organism-based; how it was run: as §1
HCC2218 = assay: Anticancer activity against human HCC2218 cells after 24 hrs by [3H]thymidine incorporation assay; type: functional, cell-based
[8] = Binding affinity to 60S ribosome E-site by footprinting assay
How it was run: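 DMS footprinting of salt-washed 80S ribosomes preincubated 5 min at room temperature with compound, DMS then 5 min at 37°C; rRNA primer extension with AMV reverse transcriptase and [α-³²P]TTP, sequencing gel. For K_D, 300 μl volume at 50 or 100 nM ribosomes titrated with increasing compound.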

C/C(=C\[C@H](C)C(=O)C[C@H](O)CC1CC(=O)NC(=O)C1)[C@@H]1OC(=O)/C=C/CC/C=C/C=C\[C@@H]1C [LACTIMIDOMYCIN]
Ratio IC50 (Saccharomyces cerevisiae [1]): 20.5 | IC50 (Saccharomyces cerevisiae [2]): 1210 nM | inhibition [3]: Active | Activity (HeLa): inactive | inhibition [4]: Active | Activity [5]: Active | inhibition [6]: Active | IC50 (Saccharomyces cerevisiae [7]): 596 nM | Activity (HCC2218): Active | Activity [8]: Dose-dependent effect | Kd [8]: 500 nM

Reference: ChEMBL document CHEMBL1221230, “Inhibition of eukaryotic translation elongation by cycloheximide and lactimidomycin” (Nat Chem Biol, 2010)
